From PubChem BioAssay
STEP block: blocks human striatal-enriched tyrosine phosphatase. inhibition, % at 20 µM. P54829. 360,000 tested, 0.25% active. recombinant STEP, OMFP fluorogenic substrate, fluorescence;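 active = inhibition at 20 µM, scaled per plate between control wells, above about 37%, limit read from the data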;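 note: 0% = DMSO with enzyme and substrate and 100% = substrate only without enzyme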
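System: STEP phosphatase, cell-free reaction; Buffer or medium: Bis-Tris pH 6.0 buffer with DTT, detergent; Incubation: 20 min at room temperature, dark; Measured by: fluorescence, 480/540 nm.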
SUMO1-SIM PPI: SUMO1-SIM interaction modulation. P63165. SUMO1 binding to a labelled peptide, TR-FRET, 1 h. inhibition, % at 20 µM. 360,000 tested, 0.33% active. AID 602429; in the data active = inhibition above about 37%
LMPTP inh: blocks human LMPTP phosphatase | 360,000 tested, 0.22% active | recombinant LMPTP-A, OMFP fluorogenic substrate, fluorescence intensity | P24666 | inhibition, % at 20 µM;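 active = compounds that cut the enzyme signal by at least half of the control window in the single-dose screen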;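 note: plate controls were DMSO wells with enzyme plus substrate for no effect and substrate without enzyme for full effect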
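test system = LMPTP-A | amount = 0.625 nM LMPTP-A final | reagent = fluorogenic phosphatase substrate OMFP at 400 µM final | incubation = 50 min at room temperature | benchmarks = no-enzyme low control, uninhibited high control | medium = Bis-Tris pH 6.0, DTT, detergent | signal = fluorescence intensity of OMFP turnover product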
NadD inh: blocks S. aureus nicotinate mononucleotide adenylyltransferase; purified NadD enzyme, colorimetric absorbance read-out; inhibition, % at 20 µM; 360,000 tested, 0.78% active; AID 602399; in the data active = inhibition above about 26%
DNMT1 block: DNMT1 (human) enzyme inhibition. P26358. DNMT1 molecular beacon, Hinp1I cleavage, fluorescence. inhibition (reported as % activation of signal), % at 10 µM. 360,000 tested, 0.83% active. AID 588458; in the data active = inhibition above about 50%
Target sequence (P26358 504-1616 limits assumed): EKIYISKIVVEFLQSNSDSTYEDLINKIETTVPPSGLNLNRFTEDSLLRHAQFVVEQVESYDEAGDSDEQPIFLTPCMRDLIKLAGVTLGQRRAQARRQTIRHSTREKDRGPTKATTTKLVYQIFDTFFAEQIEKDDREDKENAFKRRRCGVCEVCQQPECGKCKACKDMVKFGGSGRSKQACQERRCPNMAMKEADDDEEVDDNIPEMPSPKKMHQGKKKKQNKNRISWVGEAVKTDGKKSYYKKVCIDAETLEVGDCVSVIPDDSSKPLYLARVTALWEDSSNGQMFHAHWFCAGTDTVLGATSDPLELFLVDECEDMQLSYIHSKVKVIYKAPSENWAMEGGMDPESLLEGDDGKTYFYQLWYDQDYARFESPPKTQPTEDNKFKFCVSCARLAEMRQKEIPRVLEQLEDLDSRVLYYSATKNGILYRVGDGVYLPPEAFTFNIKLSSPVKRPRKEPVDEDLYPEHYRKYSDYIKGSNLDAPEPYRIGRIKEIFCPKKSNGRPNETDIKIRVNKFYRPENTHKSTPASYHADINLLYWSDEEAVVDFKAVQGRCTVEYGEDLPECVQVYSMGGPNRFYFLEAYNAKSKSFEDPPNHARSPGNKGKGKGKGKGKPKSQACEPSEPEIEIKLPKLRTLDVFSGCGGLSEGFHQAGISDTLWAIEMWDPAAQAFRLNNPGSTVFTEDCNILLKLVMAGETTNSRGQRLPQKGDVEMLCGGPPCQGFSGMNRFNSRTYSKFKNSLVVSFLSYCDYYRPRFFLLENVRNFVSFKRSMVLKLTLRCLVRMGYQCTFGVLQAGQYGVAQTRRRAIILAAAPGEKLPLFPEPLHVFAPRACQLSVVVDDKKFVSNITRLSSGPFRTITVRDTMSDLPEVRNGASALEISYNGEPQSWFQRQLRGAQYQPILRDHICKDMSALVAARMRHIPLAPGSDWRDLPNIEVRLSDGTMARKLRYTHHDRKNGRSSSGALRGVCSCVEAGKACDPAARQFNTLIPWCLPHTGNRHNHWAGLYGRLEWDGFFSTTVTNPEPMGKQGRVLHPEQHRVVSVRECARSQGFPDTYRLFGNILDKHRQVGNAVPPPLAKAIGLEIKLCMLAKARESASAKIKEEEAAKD
Scp-1 inhibitor: inhibitors of human Scp-1 phosphatase. Q9GZU7. inhibition, % at 20 µM. 340,000 tested, 0.88% active. Recombinant Scp1, phosphopeptide, malachite green phosphate absorbance;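 active = inhibition above about 50% at 20 µM, limit read from the data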;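 note: plate controls were DMSO wells with enzyme for no effect and wells lacking enzyme for full effect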
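Assay system: SCP-1 catalytic fragment, aa 76-261 | Buffer or medium: Tris acetate buffer pH 5.5 with MgCl2 and Tween-20 | Compound: One concentration, 20 µM, with 1.0% DMSO | Also added: Phospho 17-mer peptide substrate | Signal: Absorbance at 630 nm | Incubation: 45 min enzyme reaction at room temperature | Measure: % inhibition of SCP-1 phosphate liberation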
Numbers without * were called inactive; · = not tested or not shown. This is a sample that favours compounds with a hit; in the whole collection about 2.4% have one here.

SMILES	STEP block	SUMO1-SIM PPI	LMPTP inh	NadD inh	DNMT1 block	Scp-1 inhibitor
Nc1c(/C=C2/C=CC(=O)C(O)=C2)c(=O)nc2sc(CC(=O)N3CCOCC3)nn12	2.4	-6.0	2.3	0.5	18.8	71.5*
Oc1ccccc1N=Nc1nc(-c2ccccc2)c(-c2ccccc2)[nH]1	4.1	-21.6	10.0	34.9*	-11.1	10.8
COCCNC(=O)C1(C)CCCN(C(=O)c2cc(OC)c(OC)c(OC)c2)C1 (stereo not given)	-1.0	-1.9	-1.4	-0.2	4.7	·
COc1ccc(/C=N/NC(=O)c2c(Br)cnn2C)c2ccccc12	-0.6	-9.6	0.4	-3.1	-1.8	-9.5
Cc1ccc(NC(=S)N=Nc2c(O)n(C)c3ccc(S(=O)(=O)N4CCOCC4)cc23)cc1C	4.9	-4.3	1.5	31.1*	-6.8	12.6
COc1cccc2c(SCC(=O)N/N=C/c3ccc(O)c(O)c3)cc(C)nc12	6.2	10.5	37.6	16.8	7.7	-4.5
COc1ccc(-c2nc(N)ncc2-c2csc(C)n2)c(O)c1OC	-2.3	6.5	-1.4	-3.9	0.9	-3.7
CCS(=O)(=O)c1ccc2oc(Nc3cccc(OC)c3)nc2c1	1.2	3.5	1.3	1.5	-7.5	0.9
CN(C)c1ccc(C=c2c3cc(O)ccc3n3c2cc(-c2ccccc2)[n+]3C)cc1	13.5	68.8*	93.8*	26.9	29.6	7.1
CN[C@H]1C[C@H]2c3[nH]c4ccc(-c5cccc(C)c5)cc4c3CCN2C[C@H]1[C@H](C)O	8.1	-133.7	-4.2	9.7	-44.1	·
COC(=O)Cc1ccc(OC2(C)CCN(Cc3ccccc3OC(F)F)C2)cc1 (stereo not given)	-3.0	2.6	-1.4	-7.1	4.3	·
Cc1c(-c2ccccc2)c(-c2ccc(OCCN(C)C)cc2)n2ccccc12	-1.9	-42.4	80.2*	1.7	-3.6	-4.7
CC1(C)C[C@H]2C3=CCC4[C@@]5(C)CC[C@H](O)[C@](C)(CO)C5CC[C@@]4(C)[C@]3(C)CC[C@@]2(C)[C@H](O)[C@@H]1O (stereo not given in full)	-3.2	17.7	-0.8	-5.7	21.7	-1.3
O=S(=O)(Nc1ccc(O)c2ncccc12)c1ccccc1F	2.9	30.0	25.5	13.5	58.7*	·
CCn1c(Sc2ccc([N+](=O)[O-])cn2)nnc1-c1ccco1	-0.6	-23.9	-1.9	-1.1	9.9	-1.2
COc1cc2c(cc1OC)/C(=C/C(=O)c1ccc(OC)c([N+](=O)[O-])c1)NCC2	2.6	42.4*	1.6	-5.0	-12.4	-5.7
O=C(Nc1ccc2nn(-c3ccccc3)nc2c1)c1ccco1	-2.2	-10.3	2.4	-1.6	-10.6	-9.2
Cc1cc2nc(-c3cccnc3SCC(=O)NCc3ccco3)[nH]c2cc1C	1.2	13.7	4.7	4.5	-0.5	-8.4
C[n+]1c(-c2ccccc2)cc2c(=Cc3ccc([N+](=O)[O-])cc3)c3ccccc3n21	1.2	-24.1	13.4	10.7	51.9*	22.0
C#CCOCCOCCOCCNc1nc(N2CCN(C(=O)CCCCCCCCCCNC(=O)[C@H](CCCCN)n3cc(CCO)nn3)CC2)nc(N2CCN(C(=O)CCCCCCCCCCNC(=O)[C@H](CCCN=C(N)N)n3cc(C[C@@H](C)CC)nn3)CC2)n1	5.8	90.1*	6.6	44.3*	-52.7	29.5
c1ccc(CNc2nc(NCCc3ccncc3)c3sccc3n2)cc1	3.9	-1.4	87.0*	-0.3	-2.2	·
Cc1cc(C(=O)N/N=C/c2ccc(O)c(O)c2O)c(C)n1-c1ccccc1	11.7	8.1	55.9*	33.0*	10.0	9.2
CCc1nnc(NC(=O)CSc2nnc(-c3c[nH]c4ccccc34)n2C)s1	9.8	3.3	-1.4	-0.9	9.7	-0.3
CN(Cc1ccccc1)C1=CC(=[N+]2CCCCC2)CC(C)(C)C1	0.2	-2.0	2.1	14.3	1.8	104.0*
CCN(CC)c1ccc(NC(=O)CSc2nc(C)cc(=O)[nH]2)cc1	-1.4	0.8	-1.5	-0.9	-4.8	2.9
N#C/C(=C\c1ccc(-c2cccc([N+](=O)[O-])c2)o1)C(=O)N1CCOCC1	-1.4	-20.2	2.5	-3.6	1.0	-0.3
C#CCOCCOCCOCCNc1nc(N2CCN(C(=O)CCCCCCCCCCNC(=O)[C@@H](CCSC)n3cc(CCO)nn3)CC2)nc(N2CCN(C(=O)CCCCCCCCCCNC(=O)[C@H]([C@@H](C)CC)n3cc(CCCCN=C(N)N)nn3)CC2)n1	8.7	90.3*	12.9	68.0*	-86.2	37.5
CCNC(=O)c1ccccc1-c1nc(-c2ccccc2)no1	-0.5	-0.4	-0.2	-4.7	2.0	3.8
CN1CCN(C(=O)c2cnn(-c3ccccc3)c2NC(=O)c2ccccc2Cl)CC1	0.9	55.2*	0.4	-3.2	-2.2	-5.5
